The values below come from ChEMBL document CHEMBL1795310, “Novel agmatine and agmatine-like peptidomimetic inhibitors of the West Nile virus NS2B/NS3 serine protease” (Eur J Med Chem, 2011).

As a reminder, the IC50 is the concentration needed to halve the response being measured. High values mean a need for much substance, low ones inhibition by little substance. The Ki is the dissociation constant of the complex between target and ligand, obtained from inhibition or displacement.

The source made the active and inactive calls. The rule behind the calls is not given here. Some results are limits rather than exact numbers.

The nature of assay [1]: Inhibition of West Nile virus NS2B-NS3 serine protease preincubated for 1 hr before addition of Pyr-RTKR-AMC fluorogenic substrate by measuring fluorescence every 45 seconds for 1 hr by fluorescence assay. The method, boiled down: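 WNV NS2B/NS3 protease (20 nM) preincubated with varying inhibitor concentrations 1 h at 25 °C in pH 8.0 buffer (10 mM Tris–HCl, 1 mM CHAPS, 20% v/v glycerol). Pyr-RTKR-AMC added to 20 μM final. Fluorescence (ex 355/em 460 nm) read at 37 °C every 45 s for 1 h. Duplicates. IC50 from sigmoidal fit of initial velocity vs log[inhibitor]. Nona-D-Arg-NH2 as positive control.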

In assay [2] the target is Prothrombin (Homo sapiens) (UniProt P00734). The assay can be described thus: Inhibition of thrombin assessed as fluorescence intensity at 100 uM pretreated for 1 hr before substrate addition measured every 45 seconds for 1 hr. In short, it runs like this:
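Assay run with a commercial AFC thrombin kit. Thrombin (40 nM) incubated with inhibitor 1 h at 25 °C in kit reaction buffer, then AFC substrate added. Fluorescence (ex 380/em 500 nm) read at 25 °C. NAPAP served as positive control.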

Assay [3] is described as follows: Competitive inhibition of West Nile virus NS2B-NS3 serine protease assessed as rate of Pyr-RTKR-AMC hydrolysis every 45 seconds for 1 hr by Lineweaver-Burk plot analysis. The method, boiled down:
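Inhibitor at 0, 5, 10, 20, 40 and 70 μM preincubated with protease (20 nM) 1 h at 25 °C, pH 8.0 (10 mM Tris–HCl, 1 mM CHAPS, 20% v/v glycerol). Pyr-RTKR-AMC then added at 10–500 μM (seven levels). Hydrolysis followed at 37 °C, ex 355/em 460 nm. Ki from non-linear regression with a competitive inhibition model, alongside a 1/V vs 1/S plot.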

`N=C(N)NC[C@@H]1CCN(C(=O)[C@H](CCCCN)NC(=O)[C@H](CCCCN)NC(=O)Cc2ccc(-c3ccccc3)cc2)C1` gave a half-maximal inhibitory concentration (IC50) in assay [1] of 20 µM.
The molecule `N=C(N)NC/C=C/CNC(=O)[C@H](CCCCN)NC(=O)[C@H](CCCCN)NC(=O)Cc1ccc(-c2ccccc2)cc1` came in with an IC50 in assay [1] of 61.2 µM.
Same read-out and setting: with `N=C(N)NCCCNC(=O)[C@H](CCCCN)NC(=O)[C@H](CCCCN)NC(=O)Cc1ccc(-c2ccccc2)cc1` the figure was greater than 100 µM.
Consider `N=C(N)NCCCCNC(=O)[C@H](CCCCN)NC(=O)[C@H](CCCCN)NC(=O)Cc1ccc(-c2ccccc2)cc1`, for which the result in assay [2] was inactive. Besides, half-maximal inhibition in assay [1] (IC50) required 4.7 µM. The Ki in assay [3] is 2050 nM.
Take `CC(=O)N[C@@H](CCCCN)C(=O)N[C@@H](CCCCN)C(=O)NCCCCNC(=N)N`: the result in assay [2] was inactive. Half-maximal inhibition in assay [1] (IC50) was put at 18.2 µM.
In assay [1], `N=C(N)NCCCCCNC(=O)[C@H](CCCCN)NC(=O)[C@H](CCCCN)NC(=O)Cc1ccc(-c2ccccc2)cc1` displayed an IC50 greater than 100 µM.
Turning to `N=C(N)NC1CCC(NC(=O)[C@H](CCCCN)NC(=O)[C@H](CCCCN)NC(=O)Cc2ccc(-c3ccccc3)cc2)CC1` (stereo partly drawn), in assay [1], the IC50 was greater than 100 µM.
Same read-out and setting: the result for `N=C(N)NC[C@H]1CCN(C(=O)[C@H](CCCCN)NC(=O)[C@H](CCCCN)NC(=O)Cc2ccc(-c3ccccc3)cc2)C1` reads greater than 100 µM; that for `N=C(N)NCC1CCN(C(=O)[C@H](CCCCN)NC(=O)[C@H](CCCCN)NC(=O)Cc2ccc(-c3ccccc3)cc2)CC1`, greater than 100 µM.
Still for that read-out and setting: with `N=C(N)NCCNC(=O)[C@H](CCCCN)NC(=O)[C@H](CCCCN)NC(=O)Cc1ccc(-c2ccccc2)cc1` the figure was greater than 100 µM.
